# Measured values: ChEMBL document CHEMBL6087468, “TKK130 is a 3-Hydroxy-Propanamidine (HPA) with Potent Antimalarial In Vivo Activity and a High Barrier to Resistance” (J Med Chem, 2025)
# Active and inactive are the calls of the source. No cut-off for these calls is given here.
# Legend:
# [1] = Metabolic stability in human liver microsomes assessed as intrinsic clearance at 50 ug/ml measured up to 60 mins; format: ADME, Microsome; details: dose 50 µg/ml; for microsomal CLint at 50 ug/ml: liver microsomes, read-out: CLH
# How it was run: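 Pooled human liver microsomes (150 donors) in 0.1 M potassium phosphate buffer pH 7.4, cosolvent method, analyte at 1 μM final; reactions stopped with ice-cold acetonitrile at 0, 15, 30, 45, 60 min; LC–MS/MS. Clint from ke (negative slope of ln peak-area ratio vs time) via t1/2 = ln2/ke; triplicate; no-cofactor negative control and blank run.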
# [2] = tested on: Hemozoin; assay: Inhibition of beta-hematin formation assessed as formation of bis-pyridyl heme complex incubated for 4 to 5 hrs by Nonidet-40 based plate reader assay
# [3] = tested on: Plasmodium falciparum; assay: (§1) Antimalarial activity against chloroquine, sulfadoxine, and pyrimethamine-resistant Plasmodium falciparum Dd2 infected in erythrocyte assessed as reduction in number of viable parasites at 10 times IC50 concentration treated for 72 hrs followed by allowed to recover in drug-free medium for 28 days by HRP2-ELISA analysis; format: functional, organism-based
# [4] = tested on: Plasmodium berghei; assay: In vivo antiplasmodial activity against Plasmodium berghei infected mouse model assessed as parasitemia suppression in blood at 50 mg/kg, po treated 4 times measured at 96 hrs post infection by fluorescence-activated cell sorting (FACS) analysis; format: functional
# [5] = tested on: Plasmodium berghei; assay: In vivo antiplasmodial activity against Plasmodium berghei infected mouse model assessed as mean survival time at 10 mg/kg, po treated 4 times measured at 96 hrs post infection by fluorescence-activated cell sorting (FACS) analysis (reference value: 4 days); format: functional
# [6] = Selectivity index, ratio of IC50 for antimalarial activity against Plasmodium falciparum 3D7 to IC50 for cytotoxicity against human HEK293 cells; details: HEK293 cells and Plasmodium falciparum 3D7
# [7] = tested on: Plasmodium falciparum; assay: Antimalarial activity against chloroquine-sensitive Plasmodium falciparum 3D7 infected in erythrocytes measured after 3 days by HRP2-ELISA analysis; format: functional, organism-based; details: 3D7, Erythrocyte, 72 h
# [8] = tested on: Plasmodium falciparum; assay: Antimalarial activity against Plasmodium falciparum K1 infected in human erythrocytes assessed as inhibition of parasite growth measured after 48 hrs incubation by [3H]hypoxanthine incorporation assay; format: functional, organism-based; details: K1, Erythrocyte
# [9] = tested on: Plasmodium falciparum; assay: Antimalarial activity against chloroquine, sulfadoxine, and pyrimethamine-resistant Plasmodium falciparum Dd2 infected in erythrocytes measured after 3 days by HRP2-ELISA analysis; format: functional, organism-based; details: Dd2, Erythrocyte, 72 h
# [10] = Selectivity index, ratio of IC50 for antimalarial activity against Plasmodium falciparum 3D7 to IC50 for cytotoxicity against human HepG2 cells; details: HepG2 cells and Plasmodium falciparum 3D7
# [11] = tested on: Plasmodium falciparum; assay: Antimalarial activity against Plasmodium falciparum NF54 infected in human erythrocytes assessed as inhibition of parasite growth measured after 48 hrs incubation by [3H]hypoxanthine incorporation assay; format: functional, organism-based; details: NF54, Erythrocyte
# [12] = tested on: Plasmodium berghei; assay: In vivo antiplasmodial activity against Plasmodium berghei infected mouse model assessed as parasitemia suppression in blood at 10 mg/kg, po treated 4 times measured at 96 hrs post infection by fluorescence-activated cell sorting (FACS) analysis; format: functional
# [13] = tested on: Plasmodium berghei; assay: In vivo antiplasmodial activity against Plasmodium berghei infected mouse model assessed as parasitemia suppression in blood at 3 mg/kg, po treated 4 times measured at 96 hrs post infection by fluorescence-activated cell sorting (FACS) analysis; format: functional
# [14] = tested on: Plasmodium berghei; assay: In vivo antiplasmodial activity against Plasmodium berghei infected mouse model assessed as curation rate at 10 mg/kg, po treated 4 times measured at 96 hrs post infection by fluorescence-activated cell sorting (FACS) analysis; format: functional
# [15] = tested on: Plasmodium falciparum; assay: as §1, with “120” for “72”; format: functional, organism-based
# [16] = tested on: Plasmodium berghei; assay: In vivo antiplasmodial activity against Plasmodium berghei infected mouse model assessed as mean survival time at 50 mg/kg, po treated 4 times measured at 96 hrs post infection by fluorescence-activated cell sorting (FACS) analysis (reference value: 4 days); format: functional
# [17] = tested on: Plasmodium berghei; assay: In vivo antiplasmodial activity against Plasmodium berghei infected mouse model assessed as mean survival time at 30 mg/kg, po treated 4 times measured at 96 hrs post infection by fluorescence-activated cell sorting (FACS) analysis (reference value: 4 days); format: functional
# [18] = tested on: Plasmodium falciparum; assay: as §1, with “24” for “72”; format: functional, organism-based
# [19] = tested on: Plasmodium berghei; assay: In vivo antiplasmodial activity against Plasmodium berghei infected mouse model assessed as parasitemia suppression in blood at 30 mg/kg, po treated 4 times measured at 96 hrs post infection by fluorescence-activated cell sorting (FACS) analysis; format: functional
# [20] = Cytotoxicity against human HepG2 cells assessed as cell viability measured after 24 hrs by neutral red assay; format: toxicity, cell-based
# [21] = Selectivity index, ratio of IC50 for antimalarial activity against Plasmodium falciparum 3D7 to IC50 for cytotoxicity against human HeLa cells; details: HeLa cells and Plasmodium falciparum 3D7
# [22] = Plasma protein binding in plasma (unknown origin) at 25 ng/ml measured after 24 hrs by dilution method; format: ADME, cell-free
# How it was run: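 Equilibrium dialysis with donor plasma diluted 1:10 or 1:20 in 0.9% saline, spiked at 25 ng/mL, against 0.9% saline acceptor for 24 h at 37 °C. Concentrations by LC–MS/MS against diluted-plasma calibration curves; unbound fraction (acceptor/donor) back-calculated to undiluted plasma; triplicate; itraconazole reference.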
# [23] = Plasma protein binding in plasma (unknown origin) at 25 ng/ml measured after 24 hrs by standard equilibrium dialysis assay; format: ADME, cell-free; details: read-out: PPB (converted)
# How it was run: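 Standard equilibrium dialysis (6 kDa regenerated cellulose membrane): donor plasma spiked at 25 ng/mL, acceptor 0.9% saline, 24 h at 37 °C. Acetonitrile precipitation of plasma, methanol added to acceptor; LC–MS/MS with calibration curves in each medium; fraction bound corrected for volume shift; triplicate; itraconazole reference.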
# [24] = tested on: Plasmodium berghei; assay: In vivo antiplasmodial activity against Plasmodium berghei infected mouse model assessed as curation rate at 30 mg/kg, po treated 4 times measured at 96 hrs post infection by fluorescence-activated cell sorting (FACS) analysis; format: functional
# [25] = tested on: Plasmodium falciparum; assay: Antimalarial activity against multidrug-resistant Plasmodium falciparum RF12 (PH-1263-C) harboring pfcrt, pfmdr1, pfdhfr, pfdhps and pfK13 plasmepsin II mutated loci assessed as inhibition of parasite growth incubated for 48 hrs by [3H]hypoxanthine incorporation assay; format: functional, organism-based
# [26] = tested on: Plasmodium falciparum; assay: Antimalarial activity against multidrug-resistant Plasmodium falciparum Dd2 harboring pfcrt, pfmdr1, pfdhfr, pfdhps mutated loci assessed as inhibition of parasite growth incubated for 48 hrs by [3H]hypoxanthine incorporation assay; format: functional, organism-based
# [27] = Cytotoxicity against human HEK293 cells assessed as cell viability measured after 24 hrs by neutral red assay; format: toxicity, cell-based
# [28] = tested on: Plasmodium knowlesi; assay: Antiplasmodial activity against Plasmodium Knowlesi inhibition of parasite growth measured after 48 hrs incubation by Sybr-green assay; format: functional, organism-based
# [29] = Cytotoxicity against human HeLa cells assessed as cell viability measured after 24 hrs by neutral red assay; format: toxicity, cell-based
# [30] = tested on: Plasmodium falciparum; assay: Antimalarial activity against multidrug-resistant Plasmodium falciparum TM90C2b harboring pfcrt, pfmdr1, pfdhfr, pfdhps and pfcytb-Q0 mutated loci assessed as inhibition of parasite growth incubated for 48 hrs by [3H]hypoxanthine incorporation assay; format: functional, organism-based
# [31] = tested on: Plasmodium falciparum; assay: Induction of resistance development in Plasmodium falciparum Dd2 Pol delta at 2 x 10^7 initial inoculum per flask measured on day 16 by single-step selection assay; format: functional, organism-based
# [32] = tested on: Plasmodium falciparum; assay: Induction of resistance development in Plasmodium falciparum Dd2 Pol delta at 2 x 10^7 initial inoculum per flask by single-step selection assay; format: functional, organism-based
# [33] = tested on: Plasmodium falciparum; assay: Induction of resistance development in Plasmodium falciparum Dd2 Pol delta at 2 x 10^7 initial inoculum per flask measured by growth inhibition assay; format: functional, organism-based
# How it was run: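 Recrudescent Dd2-Polδ parasites from DSM265 selection, compared with the parent line in the growth inhibition assay to measure the IC50 shift.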
smiles,measurement,setting,value
CCCCN(CCCC)CCC(O)c1cc2c(Cl)cc(Cl)cc2c2cc(C(F)(F)F)ccc12 (stereo unspecified) [HALOFANTRINE],microsomal CLint at 50 ug/ml,[1],26.9 µL/min/mg
same,IC50,[2],13.4 µM
CCc1nc(N)nc(N)c1-c1ccc(Cl)cc1,Activity,[3],Active; Compound Exhibited Slower Acting
COc1ccc(/N=C(\N)CC(O)c2cc3c(F)cc(F)cc3c3cc(C(F)(F)F)ccc23)cc1 (stereo unspecified),CLint,"[1]; microsomes, 1 h",13.6 µL/min/mg
same,Activity,[4],99.8%
same,MSD,[5],17 days
same,selectivity ratio,[6],7360
same,IC50,[7],0.005 µM
same,IC50,[8],0.006 µM
same,IC50,[9],0.012 µM
same,selectivity ratio,[10],860
same,IC50,[11],0.016 µM
same,Activity,[12],99.9%
same,Activity,[13],0%
same,Activity,[14],0%
same,Activity,[15],Active
same,MSD,[16],27 days
same,MSD,[17],28 days
same,Activity,[18],Active; Compound Exhibited Fast-Acting Than Dihydroartemisinin
same,Activity,[19],99.9%
same,IC50,[2],8.4 µM
same,IC50 at 24 h,[20],4.2 µM
same,selectivity ratio,[21],9220
same,Activity,[3],Active
CCC(C)n1ncn(-c2ccc(N3CCN(c4ccc(OCC5COC(Cn6cncn6)(c6ccc(Cl)cc6Cl)O5)cc4)CC3)cc2)c1=O (stereo unspecified) [ITRACONAZOLE],"fraction unbound at 24 h, 25 ng/ml",[22],0.004
same,"fraction unbound at 24 h, 25 ng/ml",[23],0.016
CCCCN(CCCC)CC(O)c1cc(Cl)cc2c1-c1ccc(Cl)cc1/C2=C/c1ccc(Cl)cc1 (stereo unspecified) [LUMEFANTRINE],IC50,[7],0.006 µM
same,IC50,[8],0.001 µM
same,IC50,[9],0.002 µM
same,selectivity ratio,[10],> 20
same,IC50,[11],0.005 µM
same,MSD,[17],>30 days
same,Activity,[19],99.8%
same,IC50 at 24 h,[20],> 20 µM
O=C1C(O)=C([C@H]2CC[C@H](c3ccc(Cl)cc3)CC2)C(=O)c2ccccc21,Activity,[15],Active; Compound Exhibited Slower Acting
C[C@@H]1CC[C@H]2[C@@H](C)C(=O)O[C@@H]3O[C@@]4(C)CC[C@@H]1[C@]32OO4 [ARTEMISININ],MSD,[17],9 days
same,Activity,[19],99%
same,Activity,[24],0%
CCN(CC)CCCC(C)Nc1ccnc2cc(Cl)ccc12 (stereo unspecified) [CHLOROQUINE],microsomal CLint at 50 ug/ml,[1],< 7 µL/min/mg
same,IC50,[25],0.004 µM
same,IC50,[26],0.015 µM
same,IC50 at 24 h,[27],> 1000 µM
same,IC50,[28],0.016 µM
same,IC50 at 24 h,[29],> 1000 µM
same,MSD,[17],21 days
same,Activity,[19],99.9%
same,Activity,[24],0%
same,IC50,[30],0.013 µM
Cc1cc(Nc2ccc(S(F)(F)(F)(F)F)cc2)n2nc(C(C)(F)F)nc2n1 [DSM-265],Activity,[31],Not active; Recrudescence Of Parasite Observed
same,IC50,[32],0.0102 µM
same,IC50,[33],0.232 µM
